# Assay outcomes as filed in PubChem BioAssay.
# This is one part of a sample in which hits are shown more often than they occur.
# Lung fibro prol = blocks proliferation of human lung fibroblasts. LL 47 human lung fibroblast viability, ATP luminescence; active compounds read low. 1.1% of 85,000 active. AID 719. viability, % at 10 µM;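 active = viability at or below 50% in the single dose screen; inactive = viability above 50%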;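 note: compound exposure lasted 72 h before the ATP readout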
#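 Test system: LL 47 human lung fibroblasts / Incubation: 72 h compound exposure at 37 °C after overnight plating / Technique: luminescent ATP detection, CellTiter-Glo / Compound dosing: 0.1% DMSO in all compound wells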
# PTEN del growth = growth suppressors of cells with PTEN tumor suppressor deletion; HCT116 PTEN-null viability, CellTiter-Glo, 60 h; active compounds read low; viability, % at 10 µM; 1.2% of 140,000 active; AID 827;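 active = viability at or below a set limit, 4 SD under the median of all tested compounds, cut at about 3.7% in these data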;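 note: PTEN knockout HCT116 line with beta catenin targeted HCT116 as companion control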
# HCT116 bCat-KO = beta-catenin-lacking colon tumor cell growth suppression. HCT116 beta-catenin knockout viability, CellTiter-Glo, 60 h; active compounds read low. viability, % at 10 µM. 1.5% of 140,000 active. AID 818;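 active = viability at or under a set limit, the compound median less 4 SD, cut at about 6% in these data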
# HUVEC inhibit = blocks proliferation of human endothelial cells | HUVEC proliferation, CellTiter-Glo luminescence, 72 h; active compounds read low | viability, % at 10 µM (by protocol) | 1.1% of 86,000 active;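 active = viability at or below 30%; inactive = viability above 30%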
# H69AR inhibit = blocks growth of human H69AR lung tumor cells; H69AR lung tumor viability, ATP luminescence, 72 h; active compounds read low; viability, % at 10 µM; 6% of 85,000 active; AID 598;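 active = viability at or below 40%; inactive = viability above 40%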;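 note: multidrug resistant small cell line overexpressing MRP-1 efflux transporter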
# Numbers stand for hits; . = inactive; / = not tested or not shown.
SMILES,Lung fibro prol,PTEN del growth,HCT116 bCat-KO,HUVEC inhibit,H69AR inhibit
CC(NC(=O)c1ccccc1)c1nc2ccccc2n1Cc1ccc(C#N)cc1 (configuration not stated),.,.,.,.,.
COc1ccc(NCc2ccc([N+](=O)[O-])s2)cc1,/,.,.,/,/
O=C(Nc1nc2ccccc2n1CCN1CCCCC1)C1CCCCC1,.,.,.,.,30.6
O=C(c1ccc(S(=O)(=O)N2CCC(c3nc4ccccc4[nH]3)CC2)cc1)N1CCOCC1,.,.,.,.,.
COc1cccc(NC(=S)NC2CC(C)(C)NC(C)(C)C2)c1,/,.,.,/,/
COc1ccc(N2CCN(S(=O)(=O)c3cccc(C(F)(F)F)c3)CC2)cc1,.,.,.,.,.
Fc1ccccc1CSc1ncnc2sc3c(c12)CCCC3,/,.,.,/,/
Nc1cc(C(=O)O)ccc1N1CCCCCC1,.,.,.,.,.
CCc1ccccc1NC(=O)CSc1nnc(-c2ccco2)n1N,.,.,.,.,.
Cn1c(C(O)c2ccccc2)nc(Cl)c1Cl (configuration not stated),.,.,.,.,.
Cc1ccc(NC(=O)CN(C)C(=O)COc2c(Cl)cc(Cl)c3ccc(C)nc23)cc1,/,.,.,/,/
COCc1nnc(NS(=O)(=O)c2c(C)cc(C)cc2C)s1,.,.,.,.,.
CC(C)C[C@H](NC(=O)OC(C)(C)C)c1nnc(SCc2ccccc2)o1,.,.,.,.,.
CC1CC(C)CN(CC(=O)N2CCCc3c2c(=O)oc2ccc(OCc4ccccc4)cc32)C1 (configuration not stated),.,.,3.5,.,.
Cc1ccc2c(c1)cc(CN(Cc1ccco1)C(=O)COc1ccccc1)c1nnnn12,.,.,.,.,37.7
CN(C)CCNC(=O)c1ccc(COc2ccc(Cl)cc2Cl)cc1,25,1.6,3.1,2.4,1.4
Cc1nc2cc(N3CCCCC3)c(NC(=O)c3cccnc3)cc2c(=O)n1Cc1ccccc1,38,.,.,.,33
Cc1ccc(-c2nnn(CC(=O)N(c3ccc(F)cc3)C(C(=O)NC3CCCC3)c3ccco3)n2)o1 (configuration not stated),.,.,.,.,.
COC(=O)Cc1ccc(NC(=S)NN2CCOCC2)cc1,/,.,.,/,/
CSc1ncc2c(n1)-c1cc(C)ccc1SC2,.,.,.,.,.
CCCc1nc(NCc2ccncc2)c2nnn(Cc3ccccc3F)c2n1,.,3.2,1.9,.,.
CC(CC(=O)Nc1nc2ccccc2[nH]1)c1ccccc1 (configuration not stated),.,.,.,.,12
COC(=O)c1ccc2c(c1)C(C)(C)C(/C=C/c1ccc(OC)c(OC)c1OC)=[N+]2C,6.5,0.6,4.9,5.3,4.1
Cc1ccc(C(=O)N/C(=C\c2ccc(-c3cc(Cl)ccc3Cl)o2)C(=O)NCc2cccnc2)cc1,/,.,.,/,/
CCOc1ccc(N(CC(=O)Nc2cccc(F)c2)S(=O)(=O)c2c(C)noc2C)cc1,.,.,.,.,30
SMILES,Lung fibro prol,PTEN del growth,HCT116 bCat-KO,HUVEC inhibit,H69AR inhibit
O=C(CSc1nnc(-c2cccs2)n1-c1ccccc1)NCC1CCCO1 (configuration not stated),.,.,.,.,.
Cc1cc(C(F)(F)F)n2nc(C)c(-c3ccc(Cl)cc3)c2n1,/,.,.,/,/
Cc1ccc(NC(=O)c2cc(NC(=O)c3ccco3)ccc2N2CCCCC2)cc1,47.9,.,.,.,26.3
Cc1c(NC2=C(Cl)C(=O)N(c3ccccc3)C2=O)c(=O)n(-c2ccccc2)n1C,.,.,.,.,4.8
COc1ccc(CCN2C(=O)CN(Cc3ccccc3)CC2=O)cc1OC,/,0.1,.,/,/
CCCOc1ccc(NC(=O)C(=O)NCCCn2ccnc2)cc1,/,.,.,/,/
CS/C(=N\S(=O)(=O)c1ccccc1)c1ccccc1,/,.,.,/,/
N#CC(=C1N=c2ccccc2=N1)c1c(O)[nH]c2ccccc12,/,.,.,/,/
COC(=O)c1ccc(COC(=O)c2ccc(CO)cc2)o1,/,.,.,/,/
COc1cccc(C(C(=O)NC2CCCC2)N(Cc2ccccc2OC)C(=O)c2ccco2)c1 (configuration not stated),.,.,.,.,.
Cc1cc(SCC(=O)c2cccs2)n2nc(C)c(-c3ccc(Cl)cc3)c2n1,/,.,.,/,/
CCCN(CCC)C(=O)CSc1nc2ccccc2c(=O)n1C1CCCC1,.,.,.,.,30.8
Cc1cc([N+](=O)[O-])cnc1NC(C)c1ccccc1 (configuration not stated),/,.,.,/,/
Cc1cc(C)cc(OCC(=O)Nc2ccccc2C(=O)NCc2ccco2)c1,.,.,.,.,.
COc1ccc(C(=O)Nc2ccccc2C(=O)NC(C(=O)NCc2ccco2)C(C)C)cc1 (configuration not stated),39,2.0,1.2,.,1.2
Cc1cc(N2CCCC2=O)cc(C)c1CN1C(=O)c2ccccc2C1=O,/,.,.,/,/
COc1cccc(C(=O)Nc2ccc3nc(N4CCN(c5ncccn5)CC4)cc(C)c3c2)c1OC,/,1.7,2.0,/,/
C[C@](N)(Cc1ccc(O)c(O)c1)C(=O)O,.,.,6.1,.,.
CN(C)c1ccc(/C=N/N2C(=N)N(c3ccccc3)C(=S)C2=Nc2ccccc2)cc1,.,/,/,.,16
N#C/C(=C\c1ccccc1C(F)(F)F)C(=O)Nc1ccccc1,/,.,.,/,/
O=S(=O)(c1ccc(Oc2ccc(Cl)cc2)c(S(=O)(=O)N2CCCCC2)c1)N1CCCCC1,.,.,.,.,.
Cc1ccc(C(C)C)c(OCCNc2nc3c(c(=O)n(C)c(=O)n3C)n2C)c1,.,/,/,.,.
COc1ccc(C)cc1Nc1cc(C)nc2nc(C)nn12,.,.,.,.,25
O=C(COc1ccc(Cl)cc1)Nc1ccccc1C(=O)NCc1ccco1,37,.,.,.,.
COc1cc(NC(=O)c2cc3c(C)nc4ccccc4c3o2)cc(OC)c1OC,.,.,.,.,35
SMILES,Lung fibro prol,PTEN del growth,HCT116 bCat-KO,HUVEC inhibit,H69AR inhibit
COC(=O)CSC1=C(C#N)C(=O)NC(c2ccccc2)S1 (configuration not stated),7.4,.,.,28.1,1.3
O=C(CSc1ccc2ccccc2c1)Nc1nc2ccccc2[nH]1,/,.,.,/,/
COC(=O)Cn1c(=NC(=O)c2ccc(Cl)s2)sc2cc(F)ccc21,/,.,.,/,/
O=C(Nc1ccc(Cl)c(C(F)(F)F)c1)C1CCCN(S(=O)(=O)c2cnc[nH]2)C1 (configuration not stated),.,.,.,.,.
NS(=O)(=O)c1ccc(Nc2nc(-c3ccc4ccccc4c3)cs2)cc1,.,.,.,.,32
CC(C)(C)NC(=O)CSc1ncnc2c1nnn2Cc1ccccc1Cl,.,3.2,4.1,.,3.0
COc1ccc(C)cc1NC(=O)CN(Cc1nnc(-c2ccc(Cl)cc2)o1)C1CCCC1,.,.,.,.,2.4
Cc1cc(N)n2ncc(-c3ccc(Cl)cc3)c2n1,46,.,.,.,.
Cc1ccc(C)c(NC(=O)/C(C#N)=C/c2ccc(Sc3nncn3C)c([N+](=O)[O-])c2)c1,/,.,.,/,/
